Source: ChEMBL document CHEMBL4334458, “Design, synthesis and antibacterial evaluation of novel 15-membered 11a-azahomoclarithromycin derivatives with the 1, 2, 3-triazole side chain” (Eur J Med Chem, 2019)
In brackets after ≈: the same amount, converted by molar mass.

Legend:
Type in all cases: functional
Staphylococcus aureus [1] = assay: Antibacterial activity against erythromycin-susceptible Staphylococcus aureus ATCC 25923 incubated for 24 hrs by broth dilution method; conditions: ATCC 25923, 24 h
Outline: (§1)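 CLSI broth microdilution in cation-adjusted Mueller-Hinton broth. Twofold dilutions spanned 0.25–128 or 0.5–256 µg/mL, with CAM and AZM as controls. Log-phase bacteria were added and incubated 24 h at 37 °C. MIC was read by turbidity as the concentration of the last clear well.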

Streptococcus pyogenes [2] = assay: Antibacterial activity against erythromycin-resistant Streptococcus pyogenes 2 clinical isolate incubated for 24 hrs by broth dilution method
Bacillus subtilis = assay: Antibacterial activity against penicillin-susceptible Bacillus subtilis ATCC 9372 incubated for 24 hrs by broth dilution method; conditions: ATCC 9372, 24 h; outline: as §1
Staphylococcus aureus [3] = assay: Antibacterial activity against penicillin-resistant Staphylococcus aureus ATCC 31007 incubated for 24 hrs by broth dilution method; conditions: ATCC 31007, 24 h
Streptococcus pneumoniae [4] = assay: Antibacterial activity against erythromycin-resistant Streptococcus pneumoniae B1 expressing the ermB incubated for 24 hrs by broth dilution method
Staphylococcus aureus [5] = assay: Antibacterial activity against methicillin-resistant Staphylococcus aureus ATCC 43300 incubated for 24 hrs by broth dilution method; conditions: ATCC 43300, 24 h
Streptococcus pyogenes [6] = assay: Antibacterial activity against erythromycin-susceptible Streptococcus pyogenes 1 clinical isolate incubated for 24 hrs by broth dilution method; outline: as §1
Streptococcus pneumoniae [7] = assay: Antibacterial activity against erythromycin-resistant Streptococcus pneumoniae AB11 expressing the ermB and mefA incubated for 24 hrs by broth dilution method
Pseudomonas aeruginosa = assay: Antibacterial activity against penicillin-susceptible Pseudomonas aeruginosa ATCC 27853 incubated for 24 hrs by broth dilution method; conditions: ATCC 27853, 24 h; outline: as §1
Escherichia coli = assay: Antibacterial activity against penicillin-susceptible Escherichia coli ATCC 25922 incubated for 24 hrs by broth dilution method; conditions: ATCC 25922, 24 h; outline: as §1

| SMILES | MIC (Staphylococcus aureus [1]) | MIC (Streptococcus pyogenes [2]) | MIC (Bacillus subtilis) | MIC (Staphylococcus aureus [3]) | MIC (Streptococcus pneumoniae [4]) | MIC (Staphylococcus aureus [5]) | MIC (Streptococcus pyogenes [6]) | MIC (Streptococcus pneumoniae [7]) | MIC (Pseudomonas aeruginosa) | MIC (Escherichia coli) |
| --- | --- | --- | --- | --- | --- | --- | --- | --- | --- | --- |
| CO[C@]1(C)C[C@@H](C)[C@H](O)[C@H](C)CN(C)[C@@H](Cn2cc(-c3ccc(Cl)cc3)nn2)COC(=O)[C@H](C)[C@@H](O[C@H]2C[C@@](C)(OC)[C@@H](O)[C@H](C)O2)[C@H](C)[C@H]1O[C@@H]1O[C@H](C)C[C@H](N(C)C)[C@H]1O | 32 µg/mL (≈ 35.7 µM) | 64 µg/mL (≈ 71.4 µM) | 16 µg/mL (≈ 17.8 µM) | 128 µg/mL (≈ 143 µM) | 256 µg/mL (≈ 286 µM) | 64 µg/mL (≈ 71.4 µM) | 16 µg/mL (≈ 17.8 µM) | 128 µg/mL (≈ 143 µM) | > 128 µg/mL | > 128 µg/mL |
| CO[C@]1(C)C[C@@H](C)[C@H](O)[C@H](C)CN(C)C[C@@H](Cn2cc(-c3ccc(F)cc3)nn2)OC(=O)[C@H](C)[C@@H](O[C@H]2C[C@@](C)(OC)[C@@H](O)[C@H](C)O2)[C@H](C)[C@H]1O[C@@H]1O[C@H](C)C[C@H](N(C)C)[C@H]1O | 0.5 µg/mL (≈ 0.568 µM) | 64 µg/mL (≈ 72.7 µM) | 0.5 µg/mL (≈ 0.568 µM) | 128 µg/mL (≈ 145 µM) | 64 µg/mL (≈ 72.7 µM) | 128 µg/mL (≈ 145 µM) | 0.25 µg/mL (≈ 0.284 µM) | 16 µg/mL (≈ 18.2 µM) | 32 µg/mL (≈ 36.4 µM) | 32 µg/mL (≈ 36.4 µM) |
| CO[C@]1(C)C[C@@H](C)[C@H](O)[C@H](C)CN(C)C[C@H](COCc2cn(-c3ccc(C(C)C)cc3)nn2)OC(=O)[C@H](C)[C@@H](O[C@H]2C[C@@](C)(OC)[C@@H](O)[C@H](C)O2)[C@H](C)[C@H]1O[C@@H]1O[C@H](C)C[C@H](N(C)C)[C@H]1O | 1 µg/mL (≈ 1.07 µM) | 32 µg/mL (≈ 34.3 µM) | 0.5 µg/mL (≈ 0.535 µM) | 128 µg/mL (≈ 137 µM) | 64 µg/mL (≈ 68.5 µM) | 64 µg/mL (≈ 68.5 µM) | 1 µg/mL (≈ 1.07 µM) | 32 µg/mL (≈ 34.3 µM) | 16 µg/mL (≈ 17.1 µM) | 64 µg/mL (≈ 68.5 µM) |
| CO[C@]1(C)C[C@@H](C)[C@H](O)[C@H](C)CN(C)C[C@@H](Cn2cc(-c3ccccn3)nn2)OC(=O)[C@H](C)[C@@H](O[C@H]2C[C@@](C)(OC)[C@@H](O)[C@H](C)O2)[C@H](C)[C@H]1O[C@@H]1O[C@H](C)C[C@H](N(C)C)[C@H]1O | 2 µg/mL (≈ 2.32 µM) | 128 µg/mL (≈ 148 µM) | 4 µg/mL (≈ 4.63 µM) | > 256 µg/mL | 128 µg/mL (≈ 148 µM) | > 256 µg/mL | 1 µg/mL (≈ 1.16 µM) | 128 µg/mL (≈ 148 µM) | 64 µg/mL (≈ 74.2 µM) | 128 µg/mL (≈ 148 µM) |
| CO[C@]1(C)C[C@@H](C)[C@H](O)[C@H](C)CN(C)C[C@H](Cn2cc(-c3ccc(F)cc3)nn2)OC(=O)[C@H](C)[C@@H](O[C@H]2C[C@@](C)(OC)[C@@H](O)[C@H](C)O2)[C@H](C)[C@H]1O[C@@H]1O[C@H](C)C[C@H](N(C)C)[C@H]1O | 2 µg/mL (≈ 2.27 µM) | 64 µg/mL (≈ 72.7 µM) | 2 µg/mL (≈ 2.27 µM) | 256 µg/mL (≈ 291 µM) | 256 µg/mL (≈ 291 µM) | 256 µg/mL (≈ 291 µM) | 0.25 µg/mL (≈ 0.284 µM) | 256 µg/mL (≈ 291 µM) | 64 µg/mL (≈ 72.7 µM) | 32 µg/mL (≈ 36.4 µM) |
| CO[C@]1(C)C[C@@H](C)[C@H](O)[C@H](C)CN(C)[C@H](Cn2cc(-c3ccccn3)nn2)COC(=O)[C@H](C)[C@@H](O[C@H]2C[C@@](C)(OC)[C@@H](O)[C@H](C)O2)[C@H](C)[C@H]1O[C@@H]1O[C@H](C)C[C@H](N(C)C)[C@H]1O | 16 µg/mL (≈ 18.5 µM) | 256 µg/mL (≈ 297 µM) | 32 µg/mL (≈ 37.1 µM) | 256 µg/mL (≈ 297 µM) | 256 µg/mL (≈ 297 µM) | 256 µg/mL (≈ 297 µM) | 4 µg/mL (≈ 4.63 µM) | 128 µg/mL (≈ 148 µM) | 64 µg/mL (≈ 74.2 µM) | 64 µg/mL (≈ 74.2 µM) |
| CO[C@]1(C)C[C@@H](C)[C@H](O)[C@H](C)CN(C)C[C@@H](COCc2cn(-c3ccc(SC)cc3)nn2)OC(=O)[C@H](C)[C@@H](O[C@H]2C[C@@](C)(OC)[C@@H](O)[C@H](C)O2)[C@H](C)[C@H]1O[C@@H]1O[C@H](C)C[C@H](N(C)C)[C@H]1O | 4 µg/mL (≈ 4.26 µM) | 32 µg/mL (≈ 34.1 µM) | 2 µg/mL (≈ 2.13 µM) | 128 µg/mL (≈ 136 µM) | 64 µg/mL (≈ 68.2 µM) | 64 µg/mL (≈ 68.2 µM) | 4 µg/mL (≈ 4.26 µM) | 32 µg/mL (≈ 34.1 µM) | 128 µg/mL (≈ 136 µM) | 128 µg/mL (≈ 136 µM) |
| CO[C@]1(C)C[C@@H](C)[C@H](O)[C@H](C)CN(C)[C@H](Cn2cc(-c3ccccc3)nn2)COC(=O)[C@H](C)[C@@H](O[C@H]2C[C@@](C)(OC)[C@@H](O)[C@H](C)O2)[C@H](C)[C@H]1O[C@@H]1O[C@H](C)C[C@H](N(C)C)[C@H]1O | 8 µg/mL (≈ 9.28 µM) | 128 µg/mL (≈ 148 µM) | 16 µg/mL (≈ 18.6 µM) | 128 µg/mL (≈ 148 µM) | 256 µg/mL (≈ 297 µM) | 256 µg/mL (≈ 297 µM) | 8 µg/mL (≈ 9.28 µM) | 256 µg/mL (≈ 297 µM) | 64 µg/mL (≈ 74.2 µM) | 64 µg/mL (≈ 74.2 µM) |
| CO[C@]1(C)C[C@@H](C)[C@H](O)[C@H](C)CN(C)[C@@H](Cn2cc(-c3ccccc3)nn2)COC(=O)[C@H](C)[C@@H](O[C@H]2C[C@@](C)(OC)[C@@H](O)[C@H](C)O2)[C@H](C)[C@H]1O[C@@H]1O[C@H](C)C[C@H](N(C)C)[C@H]1O | 32 µg/mL (≈ 37.1 µM) | 128 µg/mL (≈ 148 µM) | 16 µg/mL (≈ 18.6 µM) | 256 µg/mL (≈ 297 µM) | 256 µg/mL (≈ 297 µM) | 256 µg/mL (≈ 297 µM) | 2 µg/mL (≈ 2.32 µM) | 128 µg/mL (≈ 148 µM) | > 128 µg/mL | > 128 µg/mL |
| CO[C@]1(C)C[C@@H](C)[C@H](O)[C@H](C)CN(C)C[C@H](Cn2cc(-c3ccccc3)nn2)OC(=O)[C@H](C)[C@@H](O[C@H]2C[C@@](C)(OC)[C@@H](O)[C@H](C)O2)[C@H](C)[C@H]1O[C@@H]1O[C@H](C)C[C@H](N(C)C)[C@H]1O | 1 µg/mL (≈ 1.16 µM) | 128 µg/mL (≈ 148 µM) | 1 µg/mL (≈ 1.16 µM) | 256 µg/mL (≈ 297 µM) | 256 µg/mL (≈ 297 µM) | 256 µg/mL (≈ 297 µM) | 0.12 µg/mL (≈ 0.139 µM) | 128 µg/mL (≈ 148 µM) | 64 µg/mL (≈ 74.2 µM) | 32 µg/mL (≈ 37.1 µM) |
| CO[C@]1(C)C[C@@H](C)[C@H](O)[C@H](C)CN(C)C[C@H](COCc2cn(-c3ccc(OC(F)(F)F)cc3)nn2)OC(=O)[C@H](C)[C@@H](O[C@H]2C[C@@](C)(OC)[C@@H](O)[C@H](C)O2)[C@H](C)[C@H]1O[C@@H]1O[C@H](C)C[C@H](N(C)C)[C@H]1O | 2 µg/mL (≈ 2.05 µM) | 32 µg/mL (≈ 32.8 µM) | 1 µg/mL (≈ 1.02 µM) | 128 µg/mL (≈ 131 µM) | 128 µg/mL (≈ 131 µM) | 128 µg/mL (≈ 131 µM) | 2 µg/mL (≈ 2.05 µM) | 32 µg/mL (≈ 32.8 µM) | 16 µg/mL (≈ 16.4 µM) | 64 µg/mL (≈ 65.6 µM) |
| CO[C@]1(C)C[C@@H](C)[C@H](O)[C@H](C)CN(C)[C@H](Cn2cc(-c3ccc(Cl)cc3)nn2)COC(=O)[C@H](C)[C@@H](O[C@H]2C[C@@](C)(OC)[C@@H](O)[C@H](C)O2)[C@H](C)[C@H]1O[C@@H]1O[C@H](C)C[C@H](N(C)C)[C@H]1O | 8 µg/mL (≈ 8.92 µM) | 32 µg/mL (≈ 35.7 µM) | 8 µg/mL (≈ 8.92 µM) | 64 µg/mL (≈ 71.4 µM) | 64 µg/mL (≈ 71.4 µM) | 64 µg/mL (≈ 71.4 µM) | 8 µg/mL (≈ 8.92 µM) | 64 µg/mL (≈ 71.4 µM) | > 128 µg/mL | 128 µg/mL (≈ 143 µM) |
| COc1ccc(-c2cn(C[C@@H]3CN(C)C[C@@H](C)[C@@H](O)[C@H](C)C[C@@](C)(OC)[C@H](O[C@@H]4O[C@H](C)C[C@H](N(C)C)[C@H]4O)[C@@H](C)[C@H](O[C@H]4C[C@@](C)(OC)[C@@H](O)[C@H](C)O4)[C@@H](C)C(=O)O3)nn2)cc1 | 32 µg/mL (≈ 35.9 µM) | 64 µg/mL (≈ 71.7 µM) | 64 µg/mL (≈ 71.7 µM) | 256 µg/mL (≈ 287 µM) | 256 µg/mL (≈ 287 µM) | 256 µg/mL (≈ 287 µM) | 4 µg/mL (≈ 4.48 µM) | 128 µg/mL (≈ 143 µM) | > 128 µg/mL | > 128 µg/mL |
